Results on four compounds are retold here after ChEMBL document CHEMBL1649241, “Antimalarial activity of simalikalactone E, a new quassinoid from Quassia amara L. (Simaroubaceae)” (Antimicrob Agents Chemother, 2009).

In general, inhibition in vivo refers to the percentage by which the read-out fell short of the control. What is called IC50 is the midpoint of a concentration-inhibition curve. Broadly, the ED50 is the dose that gives a 50% effect, or the effect in half of the subjects.

The test system of one data set is Vero. The experiment in a line: Cytotoxicity against african green monkey Vero cells assessed as incorporation of [3H]hypoxanthine after 48 hrs. It is filed as cell-based. The settings on record: chlorocebus sabaeus. The gist of the method:
(§1)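 Vero, MCF7 and THP1 cells were grown under the P. falciparum culture conditions, except that 10% fetal calf serum replaced 5% human serum. Cells were incubated 48 h with serial drug dilutions. Growth was measured by [3H]hypoxanthine incorporation relative to untreated controls. IC50 is the mean ± SEM of ≥3 independent experiments.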

In a further data set the test system is THP-1. The experiment in a line: Cytotoxicity against human THP1 cells assessed as incorporation of [3H]hypoxanthine after 48 hrs. It is filed as cell-based. The settings on record: thp-1, 48 h. The gist of the method: as §1
A further data set deals with MCF7. The experiment in a line: Cytotoxicity against human MCF7 cells assessed as incorporation of [3H]hypoxanthine after 48 hrs. The data set is classed as cell-based. The note with it: mcf7, 48 h. A digest of the protocol: as §1
For data set [1], the system named is Plasmodium vinckei petteri. Put plainly: Antiplasmodial activity against Plasmodium vinckei petteri infected in CD mouse assessed as suppression of parasitemia at 1 mg/kg/day, ip measured on day 5 post-infection by Giemsa staining. The note with it: 120 h, route intraperitoneal. The data set is classed as functional. The gist of the method:
(§2)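 Four-day suppressive test in female CD mice (20 ± 2 g) infected with 10^6 P. vinckei petteri-infected erythrocytes on day 0. Groups of five were dosed i.p. (DMSO vehicle) or p.o. (carboxymethylcellulose vehicle) on days 0–3 at 0.5–20 mg/kg/day. Parasitemia was read from Giemsa-stained tail-blood smears (≥5,000 erythrocytes). % inhibition = (control − treated parasitemia)/control × 100.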

Data set [2] deals with Plasmodium vinckei petteri. Put plainly: Antiplasmodial activity against Plasmodium vinckei petteri infected in CD mouse assessed as suppression of parasitemia at 5 mg/kg/day, ip measured on day 5 post-infection by Giemsa staining. The data set is classed as functional. The settings on record: 120 h, route intraperitoneal. A digest of the protocol:
as §2

Data set [3] concerns Plasmodium vinckei petteri. Put plainly: Antiplasmodial activity against Plasmodium vinckei petteri infected in CD mouse assessed as suppression of parasitemia at 10 mg/kg/day, ip measured on day 5 post-infection by Giemsa staining. The data set is classed as functional. The note with it: 120 h, route intraperitoneal. The gist of the method: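 Four-day suppressive test in female CD mice (20 ± 2 g) infected on day 0 with P. vinckei petteri-infected red blood cells in RPMI. Groups of five treated i.p. once daily, days 0–3; DMSO-only mice were the i.p. control. Parasitemia was counted on Giemsa-stained tail-blood smears (at least 5,000 erythrocytes). Inhibition % = (control − treated parasitemia)/control × 100.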

Data set [4] deals with Plasmodium vinckei petteri. The experiment in a line: Antiplasmodial activity against Plasmodium vinckei petteri infected in po dosed CD mouse assessed as mean survival time at 5 mg/kg/day, ip for 4 days measured upto day 21 post-infection. It is filed as functional. The gist of the method:
(§3)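 Female CD mice were infected with 10^6 P. vinckei petteri-infected erythrocytes and dosed i.p. or p.o. on days 0–3, five per group. Survival was followed to day 21. Mean survival time is the area under the Kaplan–Meier survivor function. Where mice survived, an extended mean was obtained by exponential extension of the survivor function to zero. Comparisons used the log rank test.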

In data set [5] the test system is Plasmodium vinckei petteri. The experiment in a line: Antiplasmodial activity against Plasmodium vinckei petteri infected in po dosed CD mouse assessed as mean survival time at 10 mg/kg/day, ip for 4 days measured upto day 21 post-infection. It is filed as functional. The gist of the method: as §3
Data set [6] relates to Plasmodium vinckei petteri. Put plainly: Antiplasmodial activity against Plasmodium vinckei petteri infected in po dosed CD mouse assessed as extended mean survival time at 10 mg/kg/day, ip for 4 days. It is filed as functional. A digest of the protocol: as §3
Data set [7] concerns Plasmodium falciparum. Put plainly: Antiplasmodial activity against Plasmodium falciparum F32 assessed as suppression of parasitemia after 4 hrs by Giemsa staining. The data set is classed as functional, organism-based. The settings on record: F32, 4 h. The gist of the method:
(§4)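 Asexual blood-stage P. falciparum growth inhibition, run by a modified Desjardins method. Parasites were grown by a modified Trager–Jensen culture and synchronized by magnetic enrichment plus 5% D-sorbitol lysis. F32 is chloroquine-sensitive; FcB1 and W2 are chloroquine-resistant. IC50 is the mean ± SEM of at least three independent experiments.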

For data set [8], the system named is Plasmodium falciparum. Put plainly: Antiplasmodial activity against Plasmodium falciparum FcB1/Columbia assessed as suppression of parasitemia after 4 hrs by Giemsa staining. It is filed as functional, organism-based. The gist of the method:
as §4

Data set [9] deals with Plasmodium falciparum. The experiment in a line: Antiplasmodial activity against Plasmodium falciparum W2 assessed as suppression of parasitemia after 4 hrs by Giemsa staining. It is filed as functional, organism-based. The note with it: W2, 4 h. A digest of the protocol: as §4
The subject of data set [10] is Plasmodium falciparum. Put plainly: Antiplasmodial activity against Plasmodium falciparum W2 gametocytes assessed as suppression of parasitemia […] by Giemsa staining. The data set is classed as functional, organism-based. The gist of the method:
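W2 gametocytogenesis was induced on day 0 by a modified Ifediba–Vanderberg method, with N-acetylglucosamine added on day 10. Increasing compound dilutions were added on day 13. On day 15, Giemsa-stained thin smears were counted (≥10,000 erythrocytes each) to estimate gametocytemia against untreated and reference-drug controls. IC50 is the mean ± SEM of ≥3 independent experiments.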

The subject of another data set is Plasmodium berghei. Put plainly: Antiplasmodial activity against Plasmodium berghei infected in ip dosed mouse. The data set is classed as functional.
The subject of the next data set is Plasmodium yoelii yoelii. The experiment in a line: Antiplasmodial activity against Plasmodium yoelii yoelii infected in po dosed rodents. The data set is classed as functional.
For data set [11], the system named is Plasmodium vinckei petteri. Put plainly: Antiplasmodial activity against Plasmodium vinckei petteri infected in CD mouse assessed as suppression of parasitemia at 1 mg/kg/day, po measured on day 5 post-infection by Giemsa staining. The data set is classed as functional. The settings on record: 120 h. The gist of the method:
as §2

Data set [12] relates to Plasmodium vinckei petteri. Put plainly: Antiplasmodial activity against Plasmodium vinckei petteri infected in CD mouse assessed as suppression of parasitemia at 20 mg/kg/day, po measured on day 5 post-infection by Giemsa staining. It is filed as functional. The settings on record: 120 h. A digest of the protocol:
as §2

The subject of data set [13] is Plasmodium vinckei petteri. The experiment in a line: Antiplasmodial activity against Plasmodium vinckei petteri infected in CD mouse assessed as suppression of parasitemia at 10 mg/kg/day, po measured on day 5 post-infection by Giemsa staining. The note with it: 120 h. It is filed as functional. A digest of the protocol: as §2
Data set [14] deals with Plasmodium vinckei petteri. Put plainly: Antiplasmodial activity against Plasmodium vinckei petteri infected in ip dosed CD mouse assessed as suppression of parasitemia measured on day 5 post-infection by Giemsa staining. The data set is classed as functional. The note with it: 120 h. A digest of the protocol:
as §2

Data set [15] deals with Plasmodium vinckei petteri. The experiment in a line: Antiplasmodial activity against Plasmodium vinckei petteri infected in po dosed CD mouse assessed as suppression of parasitemia measured on day 5 post-infection by Giemsa staining. It is filed as functional. The note with it: 120 h. The gist of the method: as §2
Data set [16] deals with Plasmodium vinckei petteri. The experiment in a line: Antiplasmodial activity against Plasmodium vinckei petteri infected in po dosed CD mouse assessed as mean survival time at 1 mg/kg/day, ip for 4 days measured upto day 21 post-infection. It is filed as functional. The gist of the method:
as §3

For data set [17], the system named is Plasmodium vinckei petteri. The experiment in a line: Antiplasmodial activity against Plasmodium vinckei petteri infected in po dosed CD mouse assessed as mean survival time at 1 mg/kg/day, po for 4 days measured upto day 21 post-infection. It is filed as functional. A digest of the protocol:
as §3

Data set [18] deals with Plasmodium vinckei petteri. The experiment in a line: Antiplasmodial activity against Plasmodium vinckei petteri infected in po dosed CD mouse assessed as mean survival time at 10 mg/kg/day, po for 4 days measured upto day 21 post-infection. The data set is classed as functional. The gist of the method: as §3
Data set [19] has as its system Plasmodium vinckei petteri. Put plainly: Antiplasmodial activity against Plasmodium vinckei petteri infected in po dosed CD mouse assessed as extended mean survival time at 1 mg/kg/day, ip for 4 days. The data set is classed as functional. A digest of the protocol:
as §3

Data set [20] concerns Plasmodium vinckei petteri. The experiment in a line: Antiplasmodial activity against Plasmodium vinckei petteri infected in po dosed CD mouse assessed as extended mean survival time at 5 mg/kg/day, ip for 4 days. It is filed as functional. The gist of the method:
as §3

For data set [21], the system named is Plasmodium vinckei petteri. The experiment in a line: Antiplasmodial activity against Plasmodium vinckei petteri infected in po dosed CD mouse assessed as extended mean survival time at 0.5 mg/kg/day, ip for 4 days. The data set is classed as functional. A digest of the protocol: as §3
Data set [22] concerns Plasmodium vinckei petteri. Put plainly: Antiplasmodial activity against Plasmodium vinckei petteri infected in po dosed CD mouse assessed as extended mean survival time at 1 mg/kg/day, po for 4 days measured upto day 21 post-infection. The data set is classed as functional. The gist of the method: as §3
Data set [23] concerns Plasmodium vinckei petteri. The experiment in a line: Antiplasmodial activity against Plasmodium vinckei petteri infected in po dosed CD mouse assessed as extended mean survival time at 10 mg/kg/day, po for 4 days. It is filed as functional. A digest of the protocol:
as §3

Data set [24] deals with Plasmodium vinckei petteri. The experiment in a line: Antiplasmodial activity against Plasmodium vinckei petteri infected in po dosed CD mouse assessed as extended mean survival time at 20 mg/kg/day, po for 4 days. It is filed as functional. A digest of the protocol:
as §3

The subject of data set [25] is Plasmodium vinckei petteri. Put plainly: Antiplasmodial activity against Plasmodium vinckei petteri infected in po dosed CD mouse assessed as mean survival time at 0.5 mg/kg/day, ip for 4 days measured upto day 21 post-infection. It is filed as functional. A digest of the protocol:
as §3

Data set [26] has as its system Plasmodium vinckei petteri. The experiment in a line: Antiplasmodial activity against Plasmodium vinckei petteri infected in CD mouse assessed as suppression of parasitemia at 0.5 mg/kg/day, ip measured on day 5 post-infection by Giemsa staining. It is filed as functional. The settings on record: 120 h, route intraperitoneal. A digest of the protocol: as §2

On to `CCN(CC)CCCC(C)Nc1ccnc2cc(Cl)ccc12` (stereo not drawn) [CHLOROQUINE], for which the Activity in the data set on Vero was more than 0.5 µM; in the data set on THP-1, more than 500 nM; in the data set with MCF7, more than 500 nM. In [1], the inhibition in vivo at 1 mg/kg/day is not above 0%. For the same compound, the inhibition in vivo at 5 mg/kg/day in data set [2] is 100%. For the same compound, in data set [3], the inhibition in vivo at 10 mg/kg/day was found to be 100%. The MST turned out to be 12.8 days in data set [4], 19.2 days in [5] and 43.87 days in data set [6].

On to `COc1cc(NC(C)CCCN)c2ncccc2c1` (stereo not drawn) [PRIMAQUINE], for which the IC50 with Plasmodium falciparum [7] was found to be 6.17 µM; with Plasmodium falciparum [8], 8.9 µM; with Plasmodium falciparum [9], 7.14 µM; in the data set on Plasmodium falciparum [10], 8.9 µM. Further, the Activity in the data set with Vero came out at 340 µM.

For the compound `CC[C@@H](C)C(=O)O[C@H]1C(=O)O[C@@H]2C[C@H]3C(C)=CC(=O)[C@@H](O)[C@]3(C)[C@H]3[C@@H](O)[C@H](O)[C@]4(C)OC[C@]32[C@@H]14` [SIMALIKALACTONE D], the Activity was 0.058 µM in the data set on Vero, less than 2 nM in the data set on THP-1 and less than 20 nM in the data set on MCF7. Further, the ED50 in the data set with Plasmodium berghei was 0.2 mg/kg/day; in the data set on Plasmodium yoelii yoelii, 3.7 mg/kg/day.

Turning to `CC[C@H](C)C(=O)O[C@@H]1[C@H]2C(C)=CC(=O)[C@@H](O)[C@]2(C)[C@H]2[C@@H](O)[C@H](O)[C@@]3(C)OC[C@@]24[C@@H]1OC(=O)[C@H](OC(=O)[C@@H](C)CC)[C@@H]34` [SIMALIKALACTONE E], the IC50 in the data set on Plasmodium falciparum [10] is 1.12 µM. The Activity with Vero turned out to be 6.574 µM; with THP-1 it was 33 nM; in the data set on MCF7, 47 nM. For the same compound, the inhibition in vivo at 1 mg/kg/day in data set [1] was found to be 98%; in data set [11], 55%. Moreover, in [2], the inhibition in vivo at 5 mg/kg/day was determined as 100%. For the same compound, in data set [12], the inhibition in vivo at 20 mg/kg/day worked out at 100%. The inhibition in vivo at 10 mg/kg/day in [13] was 95%. Moreover, the ED50 is 0.5 mg/kg/day in data set [14], 1 mg/kg/day in data set [15] and 3 mg/kg/day in data set [16] (Plasmodium vinckei). The MST stood at 18.6 days in data set [16]; 11.4 days in data set [4]; 11 days in data set [17]; 12.4 days in data set [18]; 93.89 days in [19]; 20.57 days in data set [20]. Moreover, the MST in [21] turned out to be 41.07 days; in data set [22], 13.61 days; in data set [23], 15.01 days; in data set [24], 16.41 days; in data set [25], 16.4 days. The inhibition in vivo at 0.5 mg/kg/day in [26] came to 59%.
